Data from ChEMBL document CHEMBL1158468, “Synthesis, structure-activity relationships, and in vivo evaluation of N3-phenylpyrazinones as novel corticotropin-releasing factor-1 (CRF1) receptor antagonists” (J Med Chem, 2009).

Assays:
[1] = biological target: T1, Corticotropin-releasing factor receptor 1 (Rattus norvegicus, UniProt P35353); test: Displacement of [125I]Tyr-ovine-CRF from CRF1 receptor in rat frontal cortex homogenate by gamma counting; format: tissue-based
T1 sequence (P35353 whole entry): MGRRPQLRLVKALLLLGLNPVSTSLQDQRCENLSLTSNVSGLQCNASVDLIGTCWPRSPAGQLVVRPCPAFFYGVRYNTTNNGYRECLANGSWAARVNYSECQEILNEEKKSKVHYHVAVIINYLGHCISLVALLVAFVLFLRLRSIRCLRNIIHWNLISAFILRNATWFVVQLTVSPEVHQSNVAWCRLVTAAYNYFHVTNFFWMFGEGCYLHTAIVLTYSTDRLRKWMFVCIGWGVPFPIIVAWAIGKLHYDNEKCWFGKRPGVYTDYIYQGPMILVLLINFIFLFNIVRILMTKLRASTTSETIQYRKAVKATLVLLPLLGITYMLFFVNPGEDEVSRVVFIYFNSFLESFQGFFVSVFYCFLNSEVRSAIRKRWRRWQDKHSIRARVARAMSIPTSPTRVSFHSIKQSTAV
How it was run: (§1)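 Washed homogenates of frozen rat frontal cortex (CRF1, 25 μg/well) or porcine choroid plexus (CRF2, 10 μg/well) in 50 mM Hepes pH 7.0, 10 mM MgCl2, 2 mM EGTA, protease inhibitors, 0.005% Triton X-100. Ligand 150 pM 125I-ovine-CRF (CRF1) or 100 pM 125I-sauvagine (CRF2). Incubation 2 h at 21 °C, then filtration and gamma counting. Nonspecific binding: 1 μM CRF1 reference antagonist or 1 μM α-helical CRF(9-41). IC50 from 5- or 10-point curves by nonlinear regression.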

[2] = Displacement of [125I]sauvagine from CRF2 receptor in pig choroid plexus homogenate by gamma counting; format: tissue-based, Sus scrofa; how it was run: as §1

Row | SMILES | IC50 [1] [nM] | IC50 [2] [nM]
1 | CC[C@H](C1CC1)n1cc(Cl)nc(N(CC)c2cc(C)c(C)cc2C)c1=O | 1.5 | –
2 | CC[C@H](C1CC1)n1cc(Cl)nc(Nc2c(C)cc(OC)cc2C)c1=O | 0.52 | –
3 | COC[C@@H](C1CC1)n1cc(Cl)nc(Nc2c(C)cc(C)cc2C)c1=O | 1.3 | –
4 | CC[C@H](COC)n1cc(Cl)nc(Nc2cc(C)c(OC)cc2C)c1=O | 0.59 | –
5 | COC[C@@H](C)n1cc(Cl)nc(Nc2c(C)cc(C)cc2C)c1=O | 12 | –
6 | COc1cc(Cl)c2c(c1)CCN2c1nc(Cl)cn([C@H](C)C2CC2)c1=O | 0.62 | –
7 | COc1cc(Br)c2c(c1)OCCN2c1nc(Cl)cn([C@H](C)C2CC2)c1=O | 19 | –
8 | Cc1cc(C)c(Nc2nc(Cl)cn([C@@H](CO)C3CC3)c2=O)c(C)c1 | 35 | –
9 | CC[C@H](C1CC1)n1cc(Cl)nc(Nc2cc(C)c(C)cc2C)c1=O | 2.4 | –
10 | COCC(COC)n1cc(Cl)nc(Nc2c(C)cc(C)cc2C)c1=O | 16 | –
11 | CCC(C1CC1)n1cc(Cl)nc(Nc2c(Cl)cc(C#N)cc2Cl)c1=O (single isomer, unassigned) | 2.8 | –
12 | CC[C@H](C1CC1)n1cc(Cl)nc(Nc2c(Cl)cc(C#N)cc2Cl)c1=O | 1.2 | –
13 | CC[C@H](C1CC1)n1cc(Cl)nc(N(CC)c2c(C)cc(C)cc2C)c1=O | 4.6 | –
14 | C#Cc1cn([C@H](C)C2CC2)c(=O)c(Nc2ccc(OC)nc2C(F)(F)F)n1 | 5.6 | –
15 | COc1cc(Cl)c(Nc2nc(Cl)cn([C@H](C)C3CC3)c2=O)c(Cl)c1 | 1.1 | –
16 | CCN(c1c(Cl)cc(OC)cc1Cl)c1nccn([C@H](C)C2CC2)c1=O | 34 | –
17 | C[C@@H](C1CC1)n1cc(Cl)nc(Nc2c(Cl)cc(C#N)cc2Cl)c1=O | 6.3 | –
18 | COC[C@H](C1CC1)n1cc(Cl)nc(Nc2cc(C)c(OC)cc2C)c1=O | 0.29 | > 10000
19 | COc1ccc(Nc2nc(Br)cn([C@H](C)C3CC3)c2=O)c(C(F)(F)F)n1 | 1.2 | –
20 | C[C@H](C1CC1)n1cc(Cl)nc(Nc2c(Cl)cc(C#N)cc2Cl)c1=O | 2.4 | –
21 | CC[C@H](C1CC1)n1cc(Cl)nc(Nc2ccc(Cl)cc2)c1=O | 180 | –
22 | CC[C@H](C1CC1)n1cc(Cl)nc(Nc2c(C)cc(Cl)cc2Cl)c1=O | 0.53 | –
23 | CC[C@H](C1CC1)n1cc(Cl)nc(Nc2c(C)cccc2Cl)c1=O | 9.3 | –
24 | CC[C@H](C1CC1)n1cc(Cl)nc(Nc2ccc(C)cc2C)c1=O | 6.6 | –
25 | COC[C@@H](C)n1cc(Cl)nc(Nc2cc(C)c(OC)cc2C)c1=O | 1.7 | –
